Assay outcomes (PubChem)
OXTR potentiate – human OXTR potentiation. P30559. CHO-OTR cells, Fluo-8 calcium fluorescence, potentiator mode; 0% = oxytocin EC15, 100% = EC100. activation, % at 3 µM. actives 0.061% (n = 320,000);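 active means activation above that plate's cutoff, the mean activation of tested compounds plus 3 SD, cut at about 6.6% in these data, passing the limit was not always enough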;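 further: 100% uses oxytocin at 75 nM as the full agonist control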
Target sequence (P30559 whole entry, looked up): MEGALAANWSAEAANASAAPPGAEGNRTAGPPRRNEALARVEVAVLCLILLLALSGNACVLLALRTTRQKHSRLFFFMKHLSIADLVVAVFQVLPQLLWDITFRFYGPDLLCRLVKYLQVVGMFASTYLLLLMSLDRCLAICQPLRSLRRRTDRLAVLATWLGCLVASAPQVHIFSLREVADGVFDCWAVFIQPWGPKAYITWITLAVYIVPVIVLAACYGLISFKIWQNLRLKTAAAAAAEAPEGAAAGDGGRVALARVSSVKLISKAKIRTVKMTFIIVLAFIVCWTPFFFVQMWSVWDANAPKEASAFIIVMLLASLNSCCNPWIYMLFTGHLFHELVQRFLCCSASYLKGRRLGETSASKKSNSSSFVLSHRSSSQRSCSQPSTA
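Assay system: CHO-OTR cells, human receptor / Also added: oxytocin at about EC15, sub-maximal agonist stimulus / Dosing: single dose, 3.0 µM nominal final compound concentration / Incubation: 6 min pre-incubation, 100 s read / Technique: Fluo-8 calcium dye fluorescence / Read-out: % activation vs EC15 and EC100 oxytocin / Benchmarks: EC15 oxytocin low, 75 nM oxytocin high / Replicates: singlicate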
M4 antag – CHRM4 antagonism in calcium assay. CHO-hM4 cells, ACh EC80, Fluo-8 calcium fluorescence. inhibition, % at 3 µM. actives 0.73% (n = 360,000). AID 624125;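 active means inhibition above its plate's cutoff, the mean inhibition of sample wells plus 3 SD, cut at about 27% in these data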;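 further: 0% = acetylcholine EC80 with DMSO and 100% = DMSO without agonist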
M4 ag – CHRM4 agonism in calcium assay; actives 0.14% (n = 360,000); CHO-K1 hM4/Gqi5, Fluo-8 calcium fluorescence; vehicle 0%, full acetylcholine response 100%; P08173; AID 624127; activation, % at 3 µM;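 active means activation above the run mean over all test wells plus 3 SD, cut at about 32% in these data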;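 further: peak over basal fluorescence ratio per well then scaled between controls; 0% = DMSO wells and 100% = acetylcholine at EC100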
CHRM4 PAM – potentiates acetylcholine response at human M4 receptor | P08173 | CHO-K1 hM4/Gqi5, Fluo-8 calcium fluorescence, ACh EC20; 0% = ACh EC20, 100% = maximal ACh | activation, % at 3 µM | actives 0.4% (n = 360,000);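 active means activation above its plate's cutoff, the mean activation of sample wells plus 3 SD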
V1aR counter – counter-screen for oxytocin receptor agonists: human V1a receptor agonists | activation, % at 3 µM | P37288 | actives 0.25% (n = 320,000) | AID 2797 | CHO-V1R cells, Fluo-8 calcium fluorescence, agonist mode; 0% DMSO, 100% 3 nM vasopressin;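 active means activation above the mean activation of all tested compounds plus 3 SD, per screening run, cut at about 20% in these data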;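 further: signal is peak over basal fluorescence ratio across a 100 second FLIPR read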
OXTR ag – agonists of human oxytocin receptor; P30559; CHO-OTR cells, Fluo-8 calcium fluorescence; normalized: DMSO 0%, oxytocin 100%; activation, % at 3 µM; actives 0.32% (n = 320,000);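 active means activation above the mean of all tested compounds plus 3 SD, cutoff set per screening run, cut at about 20% in these data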;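 further: peak over basal fluorescence ratio from a 100 s FLIPR kinetic read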
Starred values were filed as active, the others as inactive; / = no result shown. Rows were chosen to be rich in hits. Some 1.5% of all compounds tested hit in one or more screens of this group.

SMILES	OXTR potentiate	M4 antag	M4 ag	CHRM4 PAM	V1aR counter	OXTR ag
Cc1ccc(C(=O)Nc2cccc(C(=O)NCc3ccccc3)c2)o1	-2	27*	4	-1	1	1
CCOCCCNc1ncnc2c1[nH]c1ccccc12	-15	7	14	-7	10	9
CC(=O)c1cccc(NC(=S)NC(=O)Cc2ccccc2)c1	0	-3	1	13	4	2
O=C(O)c1ccc(NC(=S)Nc2ccccc2)cc1	3	1	2	10	0	0
CC1(C)CC(=O)C=C(c2n[nH]nc2-c2ccccc2)C1	/	-11	0	5	/	/
COc1ccc2c(Cl)c(C(=O)N/N=C/c3cccnc3)sc2c1	-18	-9	8	0	1	0
CCN1C(=O)c2ccc(C(=O)NCc3ccco3)cc2C1=O	-5	-10	4	8	0	0
N#CC(C#N)=C1C=C2C=C(N3CCCCC3)CCC2CC1 (stereo unspecified)	-12	/	/	/	617*	921*
Cc1cccc(C(=O)N2CCN(c3ccc([N+](=O)[O-])c(NCc4ccco4)c3)CC2)c1	-15	3	1	8	-1	-3
COc1cccc(CNCc2ccc(OC)c3ccccc23)c1OC	-13	17	37*	-17	9	6
O=C1NC(=S)S/C1=C\c1cc(Cl)cc(Cl)c1O	/	12	52*	-13	/	/
CC(=O)c1ccc(S(=O)(=O)NC2CC(=O)N(c3ccc(C)c(C)c3)C2)cc1 (stereo unspecified)	-14	-6	9	9	5	3
NC(=O)CN1CCOCCOCCOCCOCCOCC1	-15	5	0	4	1	0
COc1ccc(/C=C2\C(=O)NC(=S)N2C(=O)c2ccc(F)cc2)cc1	-9	-5	12	1	22*	20*
NC(=O)CN1CCOCCOCCN(CC(N)=O)CCOCCOCC1	-12	101*	0	3	1	0
COc1ccc(-n2c(-c3ccc(Br)cc3)c[n+]3c2CCc2ccccc2-3)cc1	-3	18	1	-12	0	0
COc1cc(/C=C2\NC(=S)N(C)C2=O)ccc1O	-7	-2	2	8	3	2
CCCCCNC(=O)C(CCc1ccccc1)n1c(=O)c(-c2ccccc2)nc2ccccc21 (stereo unspecified)	/	31*	23	-15	/	/
S=C1NCCN1CC1CCN(CCC23CC4CC(CC(C4)C2)C3)CC1	/	58*	3	-15	/	/
CC(C)c1nc2n[nH]c(N)c2c2c1CCCC2	-5	-2	1	23*	0	-1
COc1ccc(C)c2sc(NC(=O)C3=COCCO3)nc12	-4	-9	15	36*	2	2
O=C(COc1ccc(C(F)(F)F)cc1[N+](=O)[O-])Nc1cccc(C(F)(F)F)c1	-7	14	2	30*	0	-1
CC(C)NCC(O)COc1cccc2ccccc12 (stereo unspecified)	-5	3	0	-2	0	0
COC(=O)C(CCSC)NS(=O)(=O)c1ccc(Cl)cc1 (stereo unspecified)	-3	4	1	-3	0	-1
COC(=O)c1ccc2c(c1)C(C)(C)C(/C=C/c1ccc(OC)c(OC)c1OC)=[N+]2C	-5	32*	1	-9	7	4
SMILES	OXTR potentiate	M4 antag	M4 ag	CHRM4 PAM	V1aR counter	OXTR ag
CN1CCN(CC(=O)N2c3ccccc3Sc3ccccc32)CC1	-13	67*	1	-15	1	1
CCOC(=O)c1c(NC(=O)CN2C(=O)NC3(CCCCC3)C2=O)sc(C)c1-c1ccc(C)cc1	-10	-5	0	17	-1	-2
CCOc1ccc(NC(=O)c2cccc(-n3cnnn3)c2)cc1	-6	27*	2	21	0	-1
COc1cccc(NC(=O)NCCc2ccc(Cl)cc2)c1	-3	-4	2	-1	1	-1
COc1ccc(S(=O)(=O)N2CCC(N3CCN(Cc4ccccc4)CC3)CC2)cc1	-1	46*	1	-19	0	-2
CC1=C(C(=O)N2CCOCC2)CC(CC(=O)NC2CCCCC2)C(=O)N1CCCN1CCCC1=O (stereo unspecified)	/	-25	1	8	/	/
CN(C)CCOC(c1ccc(Cl)cc1)c1ccccn1 (stereo unspecified)	-4	4	0	-10	1	2
CCCCNC(=O)C1c2ccccc2OCC(=O)N1Cc1ccccc1 (stereo unspecified)	/	-11	1	23*	/	/
CCOC(=O)N1CCC(NC(=O)c2cc3c(=O)n(C)c4ccccc4c3n2C)CC1	-7	-2	6	-5	1	2
Cc1cc(C)n(C(=O)c2c([N+](=O)[O-])c(C)nn2C)n1	-1	9	-1	-8	-1	-2
COc1cccc(N=Nc2ccc(O)c3ncccc23)c1	8	34*	30	-9	1	-2
O=C(NCCO)C(=O)Nc1cc2c3c(c1)CC(=O)N3CCC2	-4	1	-1	14*	1	1
Cc1ccc(NC(=S)NCCSc2ccc(Cl)cc2)cc1	-6	36*	8	-28	3	1
N#C/C(=C\c1cc([N+](=O)[O-])c(N2CCOCC2)cc1N1CCOCC1)c1nc2ccccc2[nH]1	-11	8	2	5	1	2
CN(CC(=O)NC(=O)NCc1ccccc1)CC(=O)Nc1ccc(Cl)c(C(F)(F)F)c1	-15	1	10	0	3	2
OC(c1cccs1)(c1cccs1)C1C[N+]2(CF)CCC1CC2 (stereo unspecified)	-2	68*	1	-40	-1	0
CCOC(=O)C1=C[C@@H](CC)N(S(=O)(=O)c2ccc(C)cc2)[C@H]1c1ccccc1	/	3	-2	-9	/	/
COc1ccc(-c2cc(C3CCN(c4cc(Cl)nc(N)n4)CC3)[nH]n2)cc1	-10	11	18	-16	15	18
Cc1cc(C)c(C#N)c(Sc2nc(C)c([N+](=O)[O-])c(C)c2C#N)n1	/	34*	2	42*	/	/
CCN(CC)C(=O)CSc1nnc(-c2ccccn2)n1-c1ccc(C)c(C)c1	-9	-2	1	3	0	0
